According to ChEMBL document CHEMBL1759852, “A comparative study of proapoptotic potential of cyano analogues of boswellic acid and 11-keto-boswellic acid” (Eur J Med Chem, 2011):
Calls of active or inactive are those of the source. No cut-off for these calls is given here.

What was measured:
[1] = system: HL-60; assay: Induction of apoptosis in human HL60 cells assessed as DNA ladder formation at 4 uM after 9 hrs by agarose gel electrophoresis; assay type: functional, cell-based
[2] = system: HL-60; assay: Induction of apoptosis in human HL60 cells assessed as late apoptotic cells at 4 uM after 6 hrs using Annexin-V-FITC/propidium iodide staining by flow cytometry (reference value: 1%); assay type: functional
Summary of the method: (§1)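 HL-60 cells (1 × 10^6/ml) treated 6 h at varied concentrations; camptothecin 4 μM 6 h positive control. AnnexinV-FITC and propidium iodide staining per kit; FL-1 versus FL-2 flow cytometry with quadrant statistics for apoptotic and necrotic populations; representative of three experiments.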

[3] = system: HL-60; assay: Induction of apoptosis in human HL60 cells assessed as early apoptotic cells at 4 uM after 6 hrs using Annexin-V-FITC/propidium iodide staining by flow cytometry (reference value: 6%); assay type: functional; summary of the method: as §1
[4] = system: HL-60; assay: Cell cycle arrest in human HL60 cells assessed as accumulation at sub-G1 phase at 4 uM after 18 hrs by flow cytometry relative to control

With `CC[C@@]1(O)C(=O)OCc2c1cc1n(c2=O)Cc2cc3ccccc3nc2-1` [CAMPTOTHECIN] the Activity [1] was “Active”, the Activity [2] was 4% and the Activity [3] was 35%. The Activity [4] was 96%.
